Test results reported in ChEMBL document CHEMBL3877303 (J Med Chem, 2017).

Assays:
[1] = Growth inhibition of mouse BAF3 cells measured after 72 hrs by CellTiter-Glo or CCK8 assay; format: cell-based
Summary of the method: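 Cells at 1 to 2.5×10^4 cells/mL were incubated with a range of compound concentrations for 72 h. Viability was read by CellTiter-Glo luminescence or CCK-8 absorbance (450/655 nm) and normalized to DMSO control. GI50 came from curve fitting, with triplicate testing.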

[2] = target: BCR/ABL p210 fusion protein (Homo sapiens, UniProt A1Z199); assay: Inhibition of human BCR/ABL p210 fusion protein expressed in BAF3 cells assessed as growth inhibition measured after 72 hrs by CellTiter-Glo or CCK8 assay; format: cell-based
Summary of the method: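 Seeded at 1 to 2.5×10^4 cells/mL with various compound concentrations, 72 h. Viability read by CellTiter-Glo luminescence or CCK-8 absorbance (450/655 nm), normalized to DMSO control, GI50 from curve fit, triplicate testing.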

[3] = target: T1, Mast/stem cell growth factor receptor Kit (Homo sapiens, UniProt P10721); conditions: BaF3
[4] = target: T1, Mast/stem cell growth factor receptor Kit; assay: Inhibition of recombinant C-terminal polyhistidine-tagged human c-KIT expressed in mammalian expression system using Tyr 06 peptide as substrate measured after 1hr by FRET based Z'Lyte assay

T1 sequence (P10721 whole entry): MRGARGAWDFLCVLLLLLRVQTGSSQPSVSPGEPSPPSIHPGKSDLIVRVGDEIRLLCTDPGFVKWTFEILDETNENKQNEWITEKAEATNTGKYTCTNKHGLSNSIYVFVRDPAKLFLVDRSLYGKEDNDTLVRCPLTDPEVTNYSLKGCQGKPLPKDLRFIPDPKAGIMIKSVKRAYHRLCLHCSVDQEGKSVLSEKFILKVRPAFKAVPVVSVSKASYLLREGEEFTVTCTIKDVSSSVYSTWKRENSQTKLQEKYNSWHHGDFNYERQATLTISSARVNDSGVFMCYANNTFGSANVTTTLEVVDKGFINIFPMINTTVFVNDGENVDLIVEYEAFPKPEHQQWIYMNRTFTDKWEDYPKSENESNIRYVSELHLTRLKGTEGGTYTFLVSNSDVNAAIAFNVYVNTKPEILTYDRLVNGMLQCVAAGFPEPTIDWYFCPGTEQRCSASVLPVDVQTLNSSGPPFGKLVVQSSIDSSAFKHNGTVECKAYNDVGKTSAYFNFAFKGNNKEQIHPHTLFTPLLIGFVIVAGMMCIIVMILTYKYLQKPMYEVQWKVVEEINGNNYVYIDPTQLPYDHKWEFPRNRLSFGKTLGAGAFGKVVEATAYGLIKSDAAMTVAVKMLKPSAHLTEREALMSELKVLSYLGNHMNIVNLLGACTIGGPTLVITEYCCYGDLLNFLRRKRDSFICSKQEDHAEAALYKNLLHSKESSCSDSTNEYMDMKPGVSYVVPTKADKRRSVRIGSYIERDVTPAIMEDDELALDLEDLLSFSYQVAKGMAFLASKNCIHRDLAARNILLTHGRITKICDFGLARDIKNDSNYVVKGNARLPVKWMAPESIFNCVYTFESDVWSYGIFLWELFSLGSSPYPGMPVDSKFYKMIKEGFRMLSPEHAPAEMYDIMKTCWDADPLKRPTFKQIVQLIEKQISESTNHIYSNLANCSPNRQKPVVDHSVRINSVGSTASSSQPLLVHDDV
Sequence of BCR/ABL p210 fusion protein (A1Z199 1-97): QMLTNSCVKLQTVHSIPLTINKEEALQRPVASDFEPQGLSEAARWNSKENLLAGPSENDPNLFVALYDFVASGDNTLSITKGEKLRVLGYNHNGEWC

SMILES	GI50 at 72 h [1] [nM]	GI50 [2] [nM]	GI50 [3] [nM]	IC50 [4] [nM]
Cc1ccc(NC(=O)c2ccc(CN3CCN(C)CC3)c(C(F)(F)F)c2)cc1OC1CCN(S(=O)(=O)c2ccccc2)CC1	5100	4770	600	–
CN1CCN(Cc2ccc(C(=O)Nc3ccc(Cl)c(OC4CCN(C(=O)c5cccnc5)CC4)c3)cc2C(F)(F)F)CC1	> 10000	253	340	–
Cc1ccc(NC(=O)c2ccc(CN3CCN(C)CC3)c(C(F)(F)F)c2)cc1OC1CCN(C(=O)c2cccnc2C)CC1	540	2210	370	–
Cc1ccc(NC(=O)c2ccc(CN3CCN(C)CC3)c(C(F)(F)F)c2)cc1OC1CCN(C(=O)c2ccoc2)CC1	> 10000	153	270	–
Cc1ccc(NC(=O)c2ccc(CN3CCN(C)CC3)c(C(F)(F)F)c2)cc1OC1CCN(C(=O)c2cnccc2C)CC1	2680	203	210	336
Cc1ccc(NC(=O)c2ccc(CN3CCN(C)CC3)c(C(F)(F)F)c2)cc1OC1CCN(C(=O)c2cncc(Cl)c2)CC1	2870	219	37	–
Cc1ccc(NC(=O)c2ccc(CN3CCN(C)CC3)c(C(F)(F)F)c2)cc1OC1CCN(C(=O)c2cccnc2)CC1	> 10000	164	220	–
Cc1ccc(NC(=O)c2ccc(CN3CCN(C)CC3)c(C(F)(F)F)c2)cc1OC1CCN(C(=O)c2ccncc2)CC1	> 10000	88	170	256
Cc1ccc(NC(=O)c2ccc(CN3CCN(C)CC3)c(C(F)(F)F)c2)cc1OC1CCN(C(=O)c2cnc(N)nc2)CC1	> 10000	168	200	–
Cc1ccc(NC(=O)c2ccc(CN3CCN(C)CC3)c(C(F)(F)F)c2)cc1OCC1CN(C(=O)c2cccnc2)C1	1070	5400	2860	–
Cc1ccc(NC(=O)c2ccc(CN3CCN(C)CC3)c(C(F)(F)F)c2)cc1OC1CCN(C(=O)c2cccnc2Cl)CC1	2720	2760	62	–
Cc1ccc(NC(=O)c2ccc(CN3CCN(C)CC3)c(C(F)(F)F)c2)cc1OC1CCN(C(=O)c2ccc(=O)[nH]c2)CC1	> 10000	1970	1600	–
Cc1ccc(NC(=O)c2ccc(CN3CCN(C)CC3)cc2)cc1OC1CCN(C(=O)c2cccnc2)CC1	> 10000	8780	> 5000	–
Cc1ccc(NC(=O)c2ccc(CN3CCN(C)CC3)c(C(F)(F)F)c2)cc1OC1CCN(C(=O)c2cnc3ccccc3c2)CC1	1300	86	320	–
Cc1ccc(NC(=O)c2ccc(CN3CCN(C)CC3)c(C(F)(F)F)c2)cc1OCC1CCN(C(=O)c2cccnc2)C1 (configuration not stated)	3980	4940	3820	–
Cc1ccc(NC(=O)c2ccc(CN3CCN(C)CC3)c(C(F)(F)F)c2)cc1OC1CCN(C(=O)CN(C)C)CC1	> 10000	3070	1630	–
Cc1ccc(NC(=O)c2ccc(CN3CCN(C)CC3)c(C(F)(F)F)c2)cc1OC1CCN(C(=O)Cc2cccnc2)CC1	6490	5520	780	–
Cc1ccc(NC(=O)c2ccc(CN3CCN(C)CC3)c(C(F)(F)F)c2)cc1OC1CCN(C(=O)c2ccccn2)CC1	> 10000	72	200	644
Cc1cncc(C(=O)N2CCC(Oc3cc(NC(=O)c4ccc(CN5CCN(C)CC5)c(C(F)(F)F)c4)ccc3C)CC2)c1	800	79	28	214
COc1ccc(NC(=O)c2ccc(CN3CCN(C)CC3)c(C(F)(F)F)c2)cc1OC1CCN(C(=O)c2cccnc2)CC1	> 10000	8410	> 10000	–
Cc1ccc(NC(=O)c2ccc(CN3CCN(C)CC3)c(C(F)(F)F)c2)cc1OC1CCN(c2ncccn2)CC1	8100	3220	2500	–
Cc1ccc(NC(=O)c2ccc(CN3CCN(C)CC3)c(C(F)(F)F)c2)cc1OC1CCN(C(=O)c2cccnc2F)CC1	1520	2000	63	–
C=CC(=O)N1CCC(Oc2cc(NC(=O)c3ccc(CN4CCN(C)CC4)c(C(F)(F)F)c3)ccc2C)CC1	> 10000	427	–	–
Cc1ccc(NC(=O)c2ccc(CN3CCN(C)CC3)c(C(F)(F)F)c2)cc1OC1CCN(C(=O)c2ccsc2)CC1	1480	135	26	–
Cc1ccc(NC(=O)c2ccc(CN3CCN(C)CC3)c(C(F)(F)F)c2)cc1OC1CCN(C(=O)c2ccccc2)CC1	4730	635	550	–
CCC(=O)N1CCC(Oc2cc(NC(=O)c3ccc(CN4CCN(C)CC4)c(C(F)(F)F)c3)ccc2C)CC1	> 10000	998	300	–
COc1cc2ncnc(N3CCC(Oc4cc(NC(=O)c5ccc(CN6CCN(C)CC6)c(C(F)(F)F)c5)ccc4C)CC3)c2cc1OC	1200	773	190	–
Cc1ccc(NC(=O)c2ccc(CN3CCN(C)CC3)c(C(F)(F)F)c2)cc1OCCNC(=O)c1cccnc1	> 10000	1550	3300	–
